TRPC4 agonist: opens the mouse TRPC4 cation channel | HEK293 TRPC4beta/mu-opioid, Fluo4 calcium fluorescence; hits give high values | B-score at 10 µM | 0.49% of 310,000 active;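 active = B-score above 5 SD of library B-scores, and initial fluorescence ratio not above library mean plus 5 SD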;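 also: positive B-score marks a calcium rise read as TRPC4 activation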
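Incubation: 45 min room-temperature Fluo4 loading, 110 s read / System: HEK293 cells stably co-expressing mouse TRPC4beta and mu-opioid receptor / Signal: Fluo4 fluorescence, kinetic / Control set: buffer (low) and maximal DAMGO (high) / Measure: integrated baseline-normalised fluorescence ratio, converted to per-well B score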
TRPC6 inhibitor: mouse TRPC6 channel inhibition | 1.1% of 310,000 active | Q61143 | B-score at 10 µM | HEK293-TRPC6, membrane potential dye, ACh-evoked depolarization; hits give low values;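 active = B-score under library mean minus 3 SD, initial fluorescence not abnormally high, positive integrated signal ratio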;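 also: B-score derived from integrated fluorescence ratio over the kinetic read; more negative B-score means stronger inhibition of depolarization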
Target sequence (Q61143 whole entry, looked up): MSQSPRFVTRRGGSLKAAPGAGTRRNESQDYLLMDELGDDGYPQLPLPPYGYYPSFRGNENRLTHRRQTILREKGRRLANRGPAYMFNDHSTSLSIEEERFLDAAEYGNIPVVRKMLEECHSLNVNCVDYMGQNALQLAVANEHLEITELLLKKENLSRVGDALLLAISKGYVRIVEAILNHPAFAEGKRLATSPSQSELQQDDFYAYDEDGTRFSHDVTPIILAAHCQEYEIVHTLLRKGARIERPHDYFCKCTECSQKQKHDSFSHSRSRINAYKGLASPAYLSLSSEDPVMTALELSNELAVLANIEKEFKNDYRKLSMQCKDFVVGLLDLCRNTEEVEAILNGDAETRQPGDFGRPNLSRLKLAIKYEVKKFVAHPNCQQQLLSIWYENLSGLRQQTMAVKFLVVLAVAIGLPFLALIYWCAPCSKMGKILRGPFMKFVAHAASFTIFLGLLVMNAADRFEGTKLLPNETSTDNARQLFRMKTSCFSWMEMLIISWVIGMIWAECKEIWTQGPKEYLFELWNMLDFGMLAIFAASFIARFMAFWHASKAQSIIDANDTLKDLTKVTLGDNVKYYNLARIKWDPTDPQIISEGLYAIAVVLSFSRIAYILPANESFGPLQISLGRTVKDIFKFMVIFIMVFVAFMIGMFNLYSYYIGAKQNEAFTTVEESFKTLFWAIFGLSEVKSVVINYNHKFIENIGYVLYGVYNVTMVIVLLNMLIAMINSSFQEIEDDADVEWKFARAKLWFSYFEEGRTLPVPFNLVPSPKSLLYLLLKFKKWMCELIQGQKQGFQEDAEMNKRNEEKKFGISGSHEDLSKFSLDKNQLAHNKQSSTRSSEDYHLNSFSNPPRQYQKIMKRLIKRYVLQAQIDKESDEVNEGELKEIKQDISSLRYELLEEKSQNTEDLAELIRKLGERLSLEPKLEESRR
TRPC6 act: activates the mouse TRPC6 cation channel; Q61143; HEK293-TRPC6 membrane potential dye fluorescence; hits give high values; B-score at 10 µM; 0.13% of 310,000 active;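 active = B-score of the integrated fluorescence ratio above library mean plus 3 SD, and starting fluorescence ratio within library mean plus 5 SD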;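 also: higher score means more depolarization so channel activation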
TRPC4 inh: blocks the mouse TRPC4 cation channel; Q9QUQ5; HEK293 TRPC4beta/mu-opioid, DAMGO-evoked Fluo4 calcium flux; hits give low values; B-score at 10 µM; 0.39% of 300,000 active;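 active = B-score over 3 SD under the library average, no early fluorescence shift, positive overall ratio signal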
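Test system – stable TRPC4beta/mu-opioid receptor HEK293 cells · Probe or stimulus – DAMGO, a submaximal dose followed by a maximal one · Dosing – one concentration per compound · Signal – Fluo4 calcium fluorescence by kinetic imaging, 5 s 1 Hz baseline · Evaluation – per-well B score of integrated baseline-normalized Fluo4 ratio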
TRPC4 potent: allosteric potentiators of mouse TRPC4 channel; B-score at 10 µM; HEK293 TRPC4beta/mu-opioid, DAMGO EC20, Fluo-4 Ca2+ flux; hits give high values; 0.42% of 310,000 active;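 active = B-score of calcium response area above 5 SD of library B-scores, with initial fluorescence ratio within 5 SD of library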;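 also: B-score of integrated fluorescence ratio over time as area under calcium response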
Yeast superoxide: caloric restriction mimetics inhibiting age-related superoxide in yeast; S. cerevisiae aged cells, superoxide DHE fluorescence; hits give low values; superoxide response (% of plate mean), % at 10 µM; 0.18% of 330,000 active;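 active = superoxide response under a set limit, about three screen SD below normal, cut at about 65% in these data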;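 also: yeast aged for seven days with compound at 30 °C before DHE staining; 100% = average MFI of all compound-treated wells on the plate with controls excluded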
TRPC4 sel inh 2: second selectivity test of TRPC6 inhibitors: effect on mouse TRPC4; shares compounds with TRPC6 inhibitor; HEK293 TRPC4/MOR, membrane potential dye fluorescence; channel activated by saturating DAMGO dose; inhibition, % at 10 µM; 42% of 920 active; AID 2776;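 active = compounds whose fluorescence signal differed from control wells by over 3 SD, either direction, in both duplicate plates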
TRPC4 spec: mouse TRPC4 off-target activity of TRPC6 inhibitors. shares compounds with TRPC6 inhibitor. HEK293 TRPC4/mu-opioid, membrane potential fluorescence. activity change, negative = inhibition, % at 10 µM. 61% of 920 active;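 active = rise or fall in signal beyond 3 SD of buffer-only wells in both replicate plates, either sign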;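 also: integrated kinetic ratio of fluorescence range over baseline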
HEK293 MPD ctr 2-1: second check of TRPC6 inhibitor effects in parental HEK293 cells; shares compounds with TRPC6 inhibitor; parental HEK293 membrane potential dye fluorescence; maximal acetylcholine challenge after compound addition; signal change vs control, % at 10 µM; 31% of 920 active;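 active = membrane potential signal moving either way by over 3 SD of the maximum-effect control, in both duplicate plates, meaning non-specific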
HEK293 MPD ctr-1: counter-screen for TRPC6 inhibitors: effect in parental HEK293 cells; shares compounds with TRPC6 inhibitor; parental HEK293 membrane potential dye fluorescence; membrane potential signal change, % at 10 µM; 60% of 920 active; AID 2780;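 active = membrane potential signal shifting up or down by more than 3 SD of buffer-only wells, on both duplicate plates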
HEK293 MPD ctr-2: counter-screen for TRPC6 modulators: effect in parental HEK293 cells; shares compounds with TRPC6 inhibitor; membrane potential dye fluorescence; membrane potential signal change, % at 10 µM; 51% of 2,400 active;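 active = membrane potential signal moves up or down beyond 5 SD from buffer-only wells, on both duplicate plates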
HEK293 MPD ctr 2-2: parental HEK293 nonspecific activity of TRPC6 modulators, second screen; shares compounds with TRPC6 inhibitor; membrane potential dye fluorescence; after compound, maximal acetylcholine stimulation; inhibition, % at 10 µM; 14% of 2,400 active; AID 488926;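 active = membrane potential signal drops by more than 5 SD from the mean control signal, in both duplicate plates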;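 also: plate controls were acetylcholine ECmax control wells for no effect and buffer only wells for full effect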
TRPC4 ctr mod: tests whether TRPC6 modulators also affect mouse TRPC4; shares compounds with TRPC6 inhibitor; HEK293 TRPC4/mu-opioid, membrane potential fluorescence; percent change from control (negative = decrease, positive = increase), % at 10 µM; 69% of 2,400 active;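 active = membrane potential signal moved up or down beyond 5 SD of buffer control wells, in both duplicate plates, actives on both sides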;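 also: plate controls were assay buffer wells for no effect and DAMGO maximal-effect wells for full effect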
TRPC4/MOR inh 2: second selectivity test of TRPC6 modulators against mouse TRPC4 | shares compounds with TRPC6 inhibitor | HEK293 TRPC4/mu-opioid, membrane potential dye fluorescence; stimulated with maximal-effect DAMGO | inhibition, % at 10 µM | 55% of 2,400 active | AID 488928;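 active = drop in membrane potential signal beyond 5 SD of the control wells in both duplicate plates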;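 also: TRPC4 counter screen for TRPC6 hits run under conditions tuned for TRPC6 not TRPC4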
TRPC6 inh conf: confirmation of mouse TRPC6 inhibitors; shares compounds with TRPC6 inhibitor; HEK293-TRPC6, membrane potential dye, ACh-evoked depolarization; inhibition, % at 10 µM; 43% of 3,300 active; AID 488960;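 active = fluorescence ratio falls more than 5 SD below the full-stimulation control mean, in both duplicate runs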;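 also: integrated fluorescence ratio of peak minus minimum over baseline after agonist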
TRPC6 act confirm: mouse TRPC6 activator confirmation; shares compounds with TRPC6 inhibitor; HEK293-TRPC6 membrane potential dye fluorescence, FDSS; activation, % at 10 µM; 11% of 2,800 active; AID 488961;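 active = ratio signal rise beyond 5 SD above unstimulated control wells' mean, seen in both duplicate runs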;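 also: plate controls were buffer EC0 wells for no effect and acetylcholine ECmax response for full effect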
An asterisk follows results filed as active; i = inactive; . = not tested or not shown. In the library only some 2.3% were active in any assay of this set; here they are far more common.

SMILES	TRPC4 agonist	TRPC6 inhibitor	TRPC6 act	TRPC4 inh	TRPC4 potent	Yeast superoxide	HEK293 MPD ctr-2	HEK293 MPD ctr 2-2	TRPC4 ctr mod	TRPC4/MOR inh 2	TRPC6 inh conf	TRPC6 act confirm	others
Cc1nnc(C)c2c(C)n(-c3ccc(Cl)c(N)c3)c(C)c12	i	i	i	i	i	86.3	.	.	.	.	.	.
COc1ccc(-c2ccc(=O)n(CC(=O)Nc3nnc(C(C)C)s3)n2)cc1OC	i	i	i	i	i	95.7	.	.	.	.	.	.
CC(C)c1[nH]nc2c1C(Cc1ccccc1)C(C#N)=C(N)O2 (stereo not given)	i	-6.38*	i	i	i	102.1	i	i	i	i	i	i
Cc1oc(-c2ccc(Cl)cc2)nc1CN1CCCC(C(=O)NCc2ccco2)C1 (stereo not given)	i	-6.7*	15.7*	i	i	94.2	114.5%*	i	20.0%*	51.0%*	47.0%*	92.5%*
Cc1ccc(-n2c(SCC(N)=O)nnc2-c2ccco2)cc1	i	i	i	i	i	87.5	.	.	.	.	.	.
COc1cc(/C=C(\C#N)C(=O)NCC2CCCO2)cc(OC)c1OC (stereo not given)	i	i	i	i	i	93.7	.	.	.	.	.	.
Cc1cc(C)c(-c2csc(NC(=O)/C=C/c3cccs3)n2)c(C)c1	i	i	i	i	i	109.0	.	.	.	.	.	.
COc1cc(OC)c2c(-c3ccccc3)cc(=O)oc2c1C(CCN1CCCCC1)c1ccc(N(C)C)cc1 (stereo not given)	116*	-6.23*	i	i	i	102.3	i	i	36.0%*	103.5%*	55.0%*	i
c1ccc(-c2nc(N3CCCCCC3)c3ccccc3n2)nc1	i	-9.7*	i	i	i	94.6	-202.0%*	70.0%*	-30.5%*	73.0%*	62.5%*	i
CC1CN(C(=O)c2ccc(-c3ccccc3Cl)o2)CC(C)O1 (stereo not given)	i	i	i	i	i	94.1	.	.	.	.	.	.
COc1ccc(-n2c(-c3ccc(Br)cc3)c[n+]3c2SC(C)C3)cc1 (stereo not given)	i	-5.91*	i	i	i	89.5	-142.5%*	79.5%*	-21.0%*	42.0%*	47.5%*	i
CCOC(=O)N1CCN(C(=O)COc2ccc3ccccc3c2Br)CC1	i	-6.59*	i	i	i	101.5	i	i	12.5%*	i	i	.
CCOc1cc(S(=O)(=O)N2CCCCCC2)ccc1F	i	-6.72*	i	i	i	81.8	.	.	.	.	i	i	TRPC4 sel inh 2=i;TRPC4 spec=i;HEK293 MPD ctr 2-1=i;HEK293 MPD ctr-1=i
CCCCN(C)C(=O)CCC(=O)Nc1ccc2nc(N3CCOCC3)cc(C)c2c1	i	-7.64*	i	i	i	101.1	.	.	.	.	i	i	TRPC4 sel inh 2=i;TRPC4 spec=-20.1%*;HEK293 MPD ctr 2-1=i;HEK293 MPD ctr-1=-326.0%*
O=C(N/N=C/c1sc2ccccc2c1O)c1ccccc1	i	i	i	i	i	99.0	.	.	.	.	.	.
CC(OC(=O)c1ccc(O)cc1)C(=O)Nc1ccc(Oc2ccccc2)cc1 (stereo not given)	.	.	.	.	.	107.2	.	.	.	.	.	.
Cc1ccc(Nc2nc3ccccc3c(=O)[nH]2)cc1C	i	i	i	i	i	78.9	.	.	.	.	.	.
CC1(C)NC(=O)N(CC(O)CN(c2ccccc2)S(=O)(=O)c2ccccc2)C1=O (stereo not given)	i	i	i	i	i	132.1	.	.	.	.	.	.
CCOC(=O)N1CCC(N2Cc3cccc(C(=O)NCc4ccc(OC)cc4)c3C2=O)CC1	i	-7.73*	i	i	i	98.9	.	.	.	.	i	i	TRPC4 sel inh 2=i;TRPC4 spec=i;HEK293 MPD ctr 2-1=i;HEK293 MPD ctr-1=i
Cc1noc(C)c1CSc1ccccc1C(=O)N1CCN(c2ccccc2)CC1	i	-6.91*	i	i	i	89.8	.	.	.	.	i	.	TRPC4 sel inh 2=i;TRPC4 spec=16.0%*;HEK293 MPD ctr 2-1=i;HEK293 MPD ctr-1=8.9%*
COc1ccc([N+](=O)[O-])cc1NC(=O)C(C)OC(=O)c1ccccc1C(=O)c1ccc(Cl)cc1 (stereo not given)	i	i	i	i	i	99.2	.	.	.	.	.	.
CSc1nnc(-c2cnccn2)n1C	i	i	i	.	i	105.9	.	.	.	.	.	.
CCOC(=O)c1c(NC(=O)COC(=O)c2cc(OC)c(OC)cc2[N+](=O)[O-])sc(C)c1C	i	-5.1*	i	i	i	97.0	i	i	i	39.5%*	i	i
COc1cccc(-c2cc(C(=O)N3CC4(C)CC3CC(C)(C)C4)no2)c1 (stereo not given)	i	i	i	i	i	82.6	.	.	.	.	.	.
COc1ccc(CCn2c(=N)c(C(=O)NCCN3CCOCC3)cc3c(=O)n4cccc(C)c4nc32)cc1OC	i	i	i	i	i	103.7	.	.	.	.	.	.
CC1(C(O)(C#CC[N+]2(C)CCCCC2)c2ccccc2)CCCC1 (stereo not given)	i	-10.9*	i	i	i	110.3	.	.	.	.	106.6%*	i	TRPC4 sel inh 2=i;TRPC4 spec=i;HEK293 MPD ctr 2-1=-25.5%*;HEK293 MPD ctr-1=i
